Data published in ChEMBL document CHEMBL2331331 (J Med Chem, 2013).
The source made the active and inactive calls. The calls are words filed in the database; no cut-off is given here.

How the values were obtained:
U-266 = assay: Cytotoxicity against human U266 cells assessed as growth inhibition after 72 hrs by MTT assay; conditions: U-266, 72 h
[1] = molecular target: Cyclin-dependent kinase 2 (Homo sapiens, UniProt P24941); assay: Inhibition of CDK2 (unknown origin)
MV4-11 [2] = assay: Antitumor activity against FLT3-ITD-positive human MV4-11 cells xenografted in NOD-SCID mouse assessed as tumor growth inhibition at 3 mg/kg/day, po administered 18 days measured every 3 days for 18 days; type: functional, organism-based
In short: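 NOD-SCID mice (5–6 weeks) implanted sc with 1 × 10⁸/mL MV4-11 cells (100 μL) in serum-free medium. Grouped at 300–500 mm³, six per group, then dosed orally once daily for 18 days. Vehicle was 12.5% castor oil, 12.5% ethanol, 75% water. Tumor volume = long × short²/2, measured every 3 d.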

[3] = molecular target: Fibroblast growth factor receptor 2 (Homo sapiens, UniProt P21802); assay: Inhibition of FGFR2 (unknown origin)
Sequence of Fibroblast growth factor receptor 2 (P21802 whole entry): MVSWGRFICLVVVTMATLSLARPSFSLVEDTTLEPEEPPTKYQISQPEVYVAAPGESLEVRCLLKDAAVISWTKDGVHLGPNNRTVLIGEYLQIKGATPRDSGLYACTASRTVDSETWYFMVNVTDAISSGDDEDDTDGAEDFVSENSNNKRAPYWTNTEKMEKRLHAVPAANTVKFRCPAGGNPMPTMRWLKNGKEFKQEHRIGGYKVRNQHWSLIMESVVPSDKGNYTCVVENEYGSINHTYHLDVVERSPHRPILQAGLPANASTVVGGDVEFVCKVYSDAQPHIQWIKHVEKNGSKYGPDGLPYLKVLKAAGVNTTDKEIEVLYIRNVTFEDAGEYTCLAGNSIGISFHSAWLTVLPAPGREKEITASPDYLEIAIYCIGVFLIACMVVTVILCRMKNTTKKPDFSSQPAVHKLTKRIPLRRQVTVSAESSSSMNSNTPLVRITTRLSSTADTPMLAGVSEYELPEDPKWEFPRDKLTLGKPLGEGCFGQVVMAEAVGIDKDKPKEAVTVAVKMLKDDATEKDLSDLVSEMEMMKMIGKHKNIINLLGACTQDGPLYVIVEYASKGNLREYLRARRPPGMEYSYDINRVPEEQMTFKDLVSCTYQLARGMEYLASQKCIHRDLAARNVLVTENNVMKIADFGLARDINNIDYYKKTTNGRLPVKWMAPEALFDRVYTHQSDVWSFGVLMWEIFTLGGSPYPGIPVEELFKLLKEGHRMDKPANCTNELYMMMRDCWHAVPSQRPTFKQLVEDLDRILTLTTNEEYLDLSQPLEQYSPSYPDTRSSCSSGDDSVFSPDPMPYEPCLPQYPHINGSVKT

MV4-11 [4] = assay: Induction of apoptosis in human MV4-11 cells after 24 hrs by annexin V-FITC/propidium iodide staining-based FACS flow cytometric analysis; type: functional, cell-based
SK-OV-3 = assay: Cytotoxicity against human SKOV3 cells assessed as growth inhibition after 72 hrs by MTT assay; conditions: SK-OV-3, 72 h
MKN-45 = assay: Cytotoxicity against human MKN45 cells assessed as growth inhibition after 72 hrs by MTT assay; conditions: MKN-45, 72 h
MV4-11 [5] = assay: Induction of apoptosis in human MV4-11 cells assessed as late apoptotic cells at 0.03 uM after 24 hrs by annexin V-FITC/propidium iodide staining-based FACS flow cytometric analysis (reference value: 4.28%); type: functional
[6] = molecular target: T1, Receptor-type tyrosine-protein kinase FLT3 (Homo sapiens, UniProt P36888); assay: Inhibition of FLT3 in human MV4-11 cells assessed as inhibition of Erk1/2 phosphorylation after 20 hrs by Western blotting analysis; type: cell-based
T1 sequence (P36888 whole entry): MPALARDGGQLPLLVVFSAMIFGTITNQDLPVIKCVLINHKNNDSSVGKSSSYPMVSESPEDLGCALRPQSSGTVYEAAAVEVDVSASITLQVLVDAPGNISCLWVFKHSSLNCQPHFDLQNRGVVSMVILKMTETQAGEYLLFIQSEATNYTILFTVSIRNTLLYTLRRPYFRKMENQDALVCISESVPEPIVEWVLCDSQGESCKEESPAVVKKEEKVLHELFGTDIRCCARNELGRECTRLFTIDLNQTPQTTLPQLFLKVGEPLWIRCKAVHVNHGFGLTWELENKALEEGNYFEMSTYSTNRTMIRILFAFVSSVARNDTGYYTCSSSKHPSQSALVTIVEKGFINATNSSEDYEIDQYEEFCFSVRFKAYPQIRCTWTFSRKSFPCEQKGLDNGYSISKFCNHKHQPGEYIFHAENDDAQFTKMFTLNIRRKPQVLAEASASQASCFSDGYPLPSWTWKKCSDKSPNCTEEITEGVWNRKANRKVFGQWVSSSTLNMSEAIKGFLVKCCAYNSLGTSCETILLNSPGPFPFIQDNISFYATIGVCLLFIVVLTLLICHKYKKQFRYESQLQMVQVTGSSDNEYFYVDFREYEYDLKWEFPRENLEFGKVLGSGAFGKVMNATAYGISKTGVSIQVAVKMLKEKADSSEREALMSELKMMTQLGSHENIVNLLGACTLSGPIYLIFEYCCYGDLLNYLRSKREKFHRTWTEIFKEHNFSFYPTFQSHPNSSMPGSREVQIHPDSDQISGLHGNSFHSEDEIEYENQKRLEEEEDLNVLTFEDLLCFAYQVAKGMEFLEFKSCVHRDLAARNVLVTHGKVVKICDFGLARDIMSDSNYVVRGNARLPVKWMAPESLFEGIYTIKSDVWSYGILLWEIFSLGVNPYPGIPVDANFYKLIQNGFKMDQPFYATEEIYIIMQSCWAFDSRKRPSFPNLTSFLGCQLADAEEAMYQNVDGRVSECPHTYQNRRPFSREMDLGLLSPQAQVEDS

[7] = molecular target: Calcium/calmodulin-dependent protein kinase type IV (Homo sapiens, UniProt Q16566); assay: Inhibition of CAMK4 (unknown origin)
Sequence of Calcium/calmodulin-dependent protein kinase type IV (Q16566 whole entry): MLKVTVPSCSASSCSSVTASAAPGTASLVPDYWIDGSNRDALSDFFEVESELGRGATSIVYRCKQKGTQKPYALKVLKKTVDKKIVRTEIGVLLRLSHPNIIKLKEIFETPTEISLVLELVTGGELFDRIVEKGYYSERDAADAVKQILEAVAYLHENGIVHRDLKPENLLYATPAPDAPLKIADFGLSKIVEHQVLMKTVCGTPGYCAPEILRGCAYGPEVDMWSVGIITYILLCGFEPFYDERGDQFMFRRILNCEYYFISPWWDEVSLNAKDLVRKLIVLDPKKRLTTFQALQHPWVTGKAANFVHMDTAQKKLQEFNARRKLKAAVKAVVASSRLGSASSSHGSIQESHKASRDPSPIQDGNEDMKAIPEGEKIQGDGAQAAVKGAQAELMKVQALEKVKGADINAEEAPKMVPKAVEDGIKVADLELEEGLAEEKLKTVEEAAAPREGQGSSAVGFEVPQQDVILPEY

[8] = Cmax in Sprague-Dawley rat at 10 mg/kg/day, po measured within 7 hrs; type: ADME, organism-based; set-up: dose 10 mg/kg/day, route oral; conditions: in vivo
[9] = molecular target: RAF proto-oncogene serine/threonine-protein kinase (Homo sapiens, UniProt P04049); assay: Inhibition of c-RAF (unknown origin)
Sequence of RAF proto-oncogene serine/threonine-protein kinase (P04049 whole entry): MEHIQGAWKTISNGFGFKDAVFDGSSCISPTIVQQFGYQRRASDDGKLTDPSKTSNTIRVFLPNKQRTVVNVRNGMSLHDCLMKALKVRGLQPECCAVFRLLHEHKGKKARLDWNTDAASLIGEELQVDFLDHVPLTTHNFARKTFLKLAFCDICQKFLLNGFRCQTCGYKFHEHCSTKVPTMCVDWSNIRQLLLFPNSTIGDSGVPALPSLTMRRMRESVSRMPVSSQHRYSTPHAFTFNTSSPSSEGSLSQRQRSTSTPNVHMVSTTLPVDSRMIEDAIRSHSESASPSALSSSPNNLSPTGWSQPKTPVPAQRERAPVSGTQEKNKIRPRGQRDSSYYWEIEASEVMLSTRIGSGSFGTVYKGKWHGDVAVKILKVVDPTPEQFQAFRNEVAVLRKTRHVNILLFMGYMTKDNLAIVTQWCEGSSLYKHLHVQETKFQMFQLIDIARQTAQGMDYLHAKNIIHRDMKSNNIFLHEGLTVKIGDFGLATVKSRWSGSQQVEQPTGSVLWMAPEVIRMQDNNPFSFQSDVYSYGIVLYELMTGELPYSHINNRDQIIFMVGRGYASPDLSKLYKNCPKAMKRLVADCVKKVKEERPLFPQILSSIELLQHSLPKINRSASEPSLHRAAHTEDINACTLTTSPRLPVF

Bel-7402 = assay: Cytotoxicity against human Bel7402 cells assessed as growth inhibition after 72 hrs by MTT assay; conditions: Bel-7402, 72 h
[10] = molecular target: Insulin-like growth factor 1 receptor (Homo sapiens, UniProt P08069); assay: Inhibition of IGF1R (unknown origin)
MV4-11 [11] = assay: Antitumor activity against human MV4-11 cells xenografted in mouse at 5 mg/kg/day, po after 18 days; type: functional, organism-based
In short: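 MV4-11 sc xenograft mice dosed daily by mouth once tumors reached about 400 mm³, three mice per group; tumor volume followed.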

HCT-116 = assay: Cytotoxicity against human HCT116 cells assessed as growth inhibition after 72 hrs by MTT assay; conditions: HCT-116, 72 h
[12] = Oral bioavailability in Sprague-Dawley rat at 10 mg/kg/day; type: ADME, organism-based; conditions: in vivo
In short: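 Sprague-Dawley rats, five per group, were dosed orally at 10 mg/kg. Plasma was sampled through jugular vein cannulation. Drug levels were measured by liquid–liquid extraction followed by LC–MS.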

MV4-11 [13] = assay: Induction of apoptosis in human MV4-11 cells assessed as early apoptotic cells at 0.03 uM after 24 hrs by annexin V-FITC/propidium iodide staining-based FACS flow cytometric analysis (reference value: 1.61%); type: functional
Aurora kinase A = Aurora kinase A (Homo sapiens, UniProt O14965); assay: Inhibition of aurora-A (unknown origin)
Sequence of Aurora kinase A (O14965 whole entry): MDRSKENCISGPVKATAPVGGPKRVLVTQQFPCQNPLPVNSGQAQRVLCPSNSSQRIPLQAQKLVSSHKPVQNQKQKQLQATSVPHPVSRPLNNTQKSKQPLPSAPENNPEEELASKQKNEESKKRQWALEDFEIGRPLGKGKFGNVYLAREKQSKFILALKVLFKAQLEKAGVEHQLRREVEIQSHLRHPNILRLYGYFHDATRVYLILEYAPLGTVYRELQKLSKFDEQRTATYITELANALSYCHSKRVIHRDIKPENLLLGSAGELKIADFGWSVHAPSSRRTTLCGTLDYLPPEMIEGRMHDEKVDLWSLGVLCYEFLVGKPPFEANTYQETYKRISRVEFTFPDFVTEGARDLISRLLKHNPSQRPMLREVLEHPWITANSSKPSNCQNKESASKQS

Aurora kinase B = Aurora kinase B (Homo sapiens, UniProt Q96GD4); assay: Inhibition of aurora-B (unknown origin)
Sequence of Aurora kinase B (Q96GD4 whole entry): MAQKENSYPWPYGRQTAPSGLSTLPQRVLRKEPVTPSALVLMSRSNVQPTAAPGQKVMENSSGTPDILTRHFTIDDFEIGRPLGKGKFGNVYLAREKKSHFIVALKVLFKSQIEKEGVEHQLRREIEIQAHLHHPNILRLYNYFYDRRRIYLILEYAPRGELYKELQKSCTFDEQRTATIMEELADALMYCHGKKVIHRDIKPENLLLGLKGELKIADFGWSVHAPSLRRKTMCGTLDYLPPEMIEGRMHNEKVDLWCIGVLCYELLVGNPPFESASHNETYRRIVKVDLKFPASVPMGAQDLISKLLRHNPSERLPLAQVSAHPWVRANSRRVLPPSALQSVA

TT = assay: Cytotoxicity against human TT cells assessed as growth inhibition after 72 hrs by MTT assay
[14] = Cytotoxicity against human SK cells assessed as growth inhibition after 72 hrs by MTT assay
HL-60 = assay: Cytotoxicity against human HL60 cells assessed as growth inhibition after 72 hrs by MTT assay; conditions: HL-60, 72 h
LoVo = assay: Cytotoxicity against human LoVo cells assessed as growth inhibition after 72 hrs by MTT assay
[15] = molecular target: Vascular endothelial growth factor receptor 2 (Danio rerio) (UniProt Q5GIT4); assay: Inhibition of VEGFR2 in transgenic zebrafish embryo assessed as inhibition of intersegmental vessels formation at 5 uM measured 33 hrs post fertilization by fluorescence microscopic analysis
Sequence of Vascular endothelial growth factor receptor 2 (Danio rerio) (Q5GIT4 whole entry): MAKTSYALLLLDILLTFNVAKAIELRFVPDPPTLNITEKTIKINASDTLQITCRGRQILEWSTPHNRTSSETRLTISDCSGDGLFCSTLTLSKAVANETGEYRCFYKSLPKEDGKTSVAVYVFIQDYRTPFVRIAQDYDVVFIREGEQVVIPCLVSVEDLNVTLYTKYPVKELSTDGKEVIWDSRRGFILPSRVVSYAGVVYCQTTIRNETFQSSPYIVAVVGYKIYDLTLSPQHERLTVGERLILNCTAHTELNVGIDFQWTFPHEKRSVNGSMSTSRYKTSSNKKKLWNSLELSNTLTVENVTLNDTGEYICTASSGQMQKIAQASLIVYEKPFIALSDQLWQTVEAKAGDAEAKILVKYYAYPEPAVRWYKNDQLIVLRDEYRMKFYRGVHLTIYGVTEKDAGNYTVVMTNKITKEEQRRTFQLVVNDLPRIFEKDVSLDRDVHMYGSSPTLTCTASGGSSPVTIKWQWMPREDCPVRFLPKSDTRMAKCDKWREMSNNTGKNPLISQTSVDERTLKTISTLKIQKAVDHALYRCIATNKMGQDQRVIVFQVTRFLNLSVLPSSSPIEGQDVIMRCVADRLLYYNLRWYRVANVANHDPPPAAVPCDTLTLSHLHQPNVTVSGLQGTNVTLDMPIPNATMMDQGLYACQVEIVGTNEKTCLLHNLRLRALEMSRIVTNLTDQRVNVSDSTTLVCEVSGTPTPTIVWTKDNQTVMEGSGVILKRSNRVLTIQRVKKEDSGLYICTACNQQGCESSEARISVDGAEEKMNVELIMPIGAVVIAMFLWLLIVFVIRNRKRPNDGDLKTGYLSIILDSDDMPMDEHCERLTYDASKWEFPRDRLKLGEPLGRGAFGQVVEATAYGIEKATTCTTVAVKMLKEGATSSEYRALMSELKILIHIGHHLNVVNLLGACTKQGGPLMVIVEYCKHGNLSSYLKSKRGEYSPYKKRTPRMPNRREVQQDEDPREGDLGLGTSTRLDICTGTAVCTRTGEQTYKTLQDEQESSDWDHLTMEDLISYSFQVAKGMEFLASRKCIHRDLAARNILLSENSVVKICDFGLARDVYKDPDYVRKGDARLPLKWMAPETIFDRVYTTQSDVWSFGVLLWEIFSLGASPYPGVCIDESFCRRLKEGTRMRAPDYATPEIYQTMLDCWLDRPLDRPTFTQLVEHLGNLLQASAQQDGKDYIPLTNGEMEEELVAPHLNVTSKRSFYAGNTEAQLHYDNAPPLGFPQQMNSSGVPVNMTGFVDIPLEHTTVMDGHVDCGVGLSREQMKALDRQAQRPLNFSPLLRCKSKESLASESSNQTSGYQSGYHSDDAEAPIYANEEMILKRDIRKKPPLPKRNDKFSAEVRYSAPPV
In short: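 FLK-1:EGFP transgenic zebrafish embryos, 10 per well, exposed at 28.5 °C from 15 to 31 hpf to compound in fish water at 1.25, 2.5 or 5 μM (diluted from a 10 mmol/L DMSO stock); 0.3% DMSO as vehicle control. Embryos were imaged at 33 hpf, and ISVs above the yolk extension were scored for length. n = 11, mean ± SD, ANOVA.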

With `O=C(Nc1ccc(Oc2ncnc3[nH]ncc23)cc1)Nc1ccc(Cl)c(C(F)(F)F)c1` as the molecule, how does the IC50 (U-266) read?
The IC50 was greater than 10 µM.

And the IC50 [1]?
Its IC50 is greater than 10 µM.

What about the TGI (MV4-11 [2]) of the same molecule?
The TGI was “Active”.

And the IC50 [3]?
Its IC50 is 1.81 µM.

And the Activity (MV4-11 [4])?
The Activity was “Dose-dependent effect”.

What about the IC50 (SK-OV-3) of the same molecule?
The IC50 was greater than 10 µM.

And the IC50 (MKN-45)?
Its IC50 is 8.23 µM.

And the Activity (MV4-11 [5])?
The Activity was 17.8%.

And the IC50 [6]?
The IC50 was 0.001 µM.

What about the IC50 [7] of the same molecule?
The IC50 was greater than 10 µM.

What about the Cmax [8] of the same molecule?
Its Cmax is 15100 ng/mL.

What about the IC50 [9] of the same molecule?
Its IC50 is 0.072 µM.

And the IC50 (Bel-7402)?
The IC50 was greater than 10 µM.

And the IC50 [10]?
Its IC50 is greater than 10 µM.

And the Activity (MV4-11 [11])?
Its Activity is “Active”.

What about the IC50 (HCT-116) of the same molecule?
The IC50 was greater than 10 µM.

What about the bioavailability [12] of the same molecule?
The bioavailability was 66.7%.

And the Activity (MV4-11 [13])?
The Activity was 8.93%.

And the IC50 (Aurora kinase A)?
The IC50 was greater than 10 µM.

What about the IC50 (Aurora kinase B) of the same molecule?
Its IC50 is greater than 10 µM.

And the IC50 (TT)?
The IC50 was 3.42 µM.

And the IC50 [14]?
Its IC50 is greater than 10 µM.

And the IC50 (HL-60)?
The IC50 was greater than 10 µM.

What about the IC50 (LoVo) of the same molecule?
Its IC50 is greater than 10 µM.

What about the inhibition [15] of the same molecule?
The inhibition was “Active”.
